{
  "source": "ChEMBL document CHEMBL3046087",
  "about": "“Aminomethylphosphonic acid accumulation in plant species treated with glyphosate” (J Agric Food Chem, 2008)",
  "key": {"[1]": {"system": "Senna occidentalis", "experiment": "Drug level in Senna occidentalis (coffee senna) assessed as AMPA level at growth inhibition I50 level rate measured 7 days post treatment", "assay_type": "organism-based", "conditions": "in vivo, 168 h", "how_it_was_run": "(§1)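 Greenhouse plants (28/22 °C, 13 h photoperiod) were sprayed with glyphosate at each species' I50 rate, with Tween 20-treated controls. Shoots were cut at 7 DAT and rinsed to remove surface herbicide. Pooled ground tissue (1 g) was water-extracted twice with sonication, acidified, and washed with methylene chloride. Extracts were derivatized with heptafluorobutanol/TFAA (90 °C, 1 h) and measured by GC-MS against derivatized standards, in duplicate.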"}, "[2]": {"system": "Vigna unguiculata", "experiment": "Drug level in Vigna unguiculata (cowpea) assessed as AMPA level at growth inhibition I50 level rate measured 7 days post treatment", "assay_type": "organism-based", "conditions": "in vivo, 168 h", "how_it_was_run": "as §1"}, "[3]": {"system": "Glycine max", "experiment": "Drug level in non glyphosate-resistant Glycine max (soybean) assessed as AMPA level at growth inhibition I50 level rate measured 7 days post treatment", "assay_type": "organism-based", "conditions": "in vivo, 168 h", "how_it_was_run": "as §1"}, "[4]": {"system": "Glycine max", "experiment": "Drug level in glyphosate-resistant Glycine max (soybean) assessed as AMPA level at growth inhibition I50 level rate measured 7 days post treatment", "assay_type": "organism-based", "conditions": "in vivo, 168 h", "how_it_was_run": "as §1"}, "[5]": {"experiment": "Drug level in non glyphosate-resistant Zea mays (maize) at growth inhibition I50 level rate measured 7 days post treatment", "assay_type": "organism-based", "conditions": "in vivo, read-out: Drug uptake", "how_it_was_run": "as §1"}, "[6]": {"experiment": "Drug level in Lolium multiflorum (Italian ryegrass) at growth inhibition I50 level rate measured 7 days post treatment", "assay_type": "organism-based", "conditions": "in vivo, read-out: Drug uptake", "how_it_was_run": "as §1"}, "[7]": {"experiment": "Drug level in glyphosate-resistant Zea mays (maize) at growth inhibition I50 level rate measured 7 days post treatment", "assay_type": "organism-based", "conditions": "in vivo, read-out: Drug uptake", "how_it_was_run": "as §1"}, "[8]": {"experiment": "Drug level in Abutilon theophrasti (velvetleaf) at growth inhibition I50 level rate measured 7 days post treatment", "assay_type": "organism-based", "conditions": "in vivo, read-out: Drug uptake", "how_it_was_run": "as §1"}, "[9]": {"experiment": "Drug level in Conyza canadensis (horseweed) at growth inhibition I50 level rate measured 7 days post treatment", "assay_type": "organism-based", "conditions": "erigeron canadensis, in vivo; read-out: Drug uptake", "how_it_was_run": "as §1"}, "[10]": {"experiment": "Drug level in Pueraria montana var. lobata ( kudzu) at growth inhibition I50 level rate measured 7 days post treatment", "assay_type": "organism-based", "conditions": "in vivo, read-out: Drug uptake", "how_it_was_run": "as §1"}, "[11]": {"experiment": "Drug level in Desmanthus illinoensis (Illinois bundleflower) at growth inhibition I50 level rate measured 7 days post treatment", "assay_type": "organism-based", "conditions": "in vivo, read-out: Drug uptake", "how_it_was_run": "as §1"}, "[12]": {"experiment": "Drug level in Sesbania herbacea at growth inhibition I50 level rate measured 7 days post treatment", "assay_type": "organism-based", "conditions": "in vivo, read-out: Drug uptake", "how_it_was_run": "as §1"}, "[13]": {"experiment": "Drug level in Senna occidentalis (coffee senna) at growth inhibition I50 level rate measured 7 days post treatment", "assay_type": "organism-based", "conditions": "in vivo, read-out: Drug uptake", "how_it_was_run": "as §1"}, "[14]": {"experiment": "Drug level in Senna obtusifolia (sicklepod) at growth inhibition I50 level rate measured 7 days post treatment", "assay_type": "organism-based", "conditions": "in vivo, read-out: Drug uptake", "how_it_was_run": "as §1"}, "[15]": {"experiment": "Drug level in Vigna unguiculata (cowpea) at growth inhibition I50 level rate measured 7 days post treatment", "assay_type": "organism-based", "conditions": "in vivo, read-out: Drug uptake", "how_it_was_run": "as §1"}, "[16]": {"experiment": "Drug level in non glyphosate-resistant Glycine max (soybean) at growth inhibition I50 level rate measured 7 days post treatment", "assay_type": "organism-based", "conditions": "in vivo, read-out: Drug uptake", "how_it_was_run": "as §1"}, "[17]": {"experiment": "Drug level in glyphosate-resistant Glycine max (soybean) at growth inhibition I50 level rate measured 7 days post treatment", "assay_type": "organism-based", "conditions": "in vivo, read-out: Drug uptake", "how_it_was_run": "as §1"}, "[18]": {"system": "Lolium multiflorum", "experiment": "Growth inhibition of Lolium multiflorum (Italian ryegrass) measured 7 days post treatment", "assay_type": "functional"}, "[19]": {"system": "Zea mays", "experiment": "Growth inhibition of glyphosate-resistant Zea mays (maize) measured 7 days post treatment", "assay_type": "functional"}, "[20]": {"system": "Erigeron canadensis", "experiment": "Growth inhibition of Conyza canadensis (horseweed) measured 7 days post treatment", "assay_type": "functional"}, "[21]": {"system": "Glycine max", "experiment": "Growth inhibition of non glyphosate-resistant Glycine max (soybean) measured 7 days post treatment", "assay_type": "functional"}, "[22]": {"system": "Glycine max", "experiment": "Growth inhibition of glyphosate-resistant Glycine max (soybean) measured 7 days post treatment", "assay_type": "functional"}, "[23]": {"system": "Pueraria montana var. lobata", "experiment": "Growth inhibition of Pueraria montana var. lobata ( kudzu) measured 7 days post treatment", "assay_type": "functional"}, "[24]": {"system": "Desmanthus illinoensis", "experiment": "Growth inhibition of Desmanthus illinoensis (Illinois bundleflower) measured 7 days post treatment", "assay_type": "functional"}, "[25]": {"system": "Sesbania herbacea", "experiment": "Growth inhibition of Sesbania herbacea measured 14 days post treatment"}, "[26]": {"system": "Vigna unguiculata", "experiment": "Growth inhibition of Vigna unguiculata (cowpea) measured 14 days post treatment"}, "[27]": {"system": "Senna obtusifolia", "experiment": "Growth inhibition of Senna obtusifolia (sicklepod) measured 14 days post treatment"}, "[28]": {"system": "Senna occidentalis", "experiment": "Growth inhibition of Senna occidentalis (coffee senna) measured 14 days post treatment"}, "[29]": {"system": "Abutilon theophrasti", "experiment": "Growth inhibition of Abutilon theophrasti (velvetleaf) measured 14 days post treatment"}, "[30]": {"system": "Zea mays", "experiment": "Growth inhibition of non glyphosate-resistant Zea mays (maize) measured 14 days post treatment"}},
  "data": [
    {"smiles": "O=C(O)CNCP(=O)(O)O", "note": "[GLYPHOSATE]", "values": [
      {"measurement": "Drug uptake", "setting": "[1]", "value": 287, "unit": "ng/g"},
      {"measurement": "Drug uptake", "setting": "[2]", "value": 4765, "unit": "ng/g"},
      {"measurement": "Drug uptake", "setting": "[3]", "value": 668, "unit": "ng/g"},
      {"measurement": "Drug uptake", "setting": "[4]", "value": 119, "unit": "ng/g"},
      {"measurement": "concentration at 168 h", "setting": "[5]", "value": 851, "unit": "ng/g"},
      {"measurement": "concentration at 168 h", "setting": "[6]", "value": 7430, "unit": "ng/g"},
      {"measurement": "concentration at 168 h", "setting": "[7]", "value": 308, "unit": "ng/g"},
      {"measurement": "concentration at 168 h", "setting": "[8]", "value": 678, "unit": "ng/g"},
      {"measurement": "concentration at 168 h", "setting": "[9]", "value": 26300, "unit": "ng/g"},
      {"measurement": "concentration at 168 h", "setting": "[10]", "value": 5560, "unit": "ng/g"},
      {"measurement": "concentration at 168 h", "setting": "[11]", "value": 3270, "unit": "ng/g"},
      {"measurement": "concentration at 168 h", "setting": "[12]", "value": 38600, "unit": "ng/g"},
      {"measurement": "concentration at 168 h", "setting": "[13]", "value": 5910, "unit": "ng/g"},
      {"measurement": "concentration at 168 h", "setting": "[14]", "value": 6410, "unit": "ng/g"},
      {"measurement": "concentration at 168 h", "setting": "[15]", "value": 26800, "unit": "ng/g"},
      {"measurement": "concentration at 168 h", "setting": "[16]", "value": 25000, "unit": "ng/g"},
      {"measurement": "concentration at 168 h", "setting": "[17]", "value": 5830, "unit": "ng/g"},
      {"measurement": "I50", "setting": "[18]", "value": 220, "unit": "gAi/ha"},
      {"measurement": "I50", "setting": "[19]", "value": 93, "unit": "gAi/ha"},
      {"measurement": "I50", "setting": "[20]", "value": 170, "unit": "gAi/ha"},
      {"measurement": "I50", "setting": "[21]", "value": 250, "unit": "gAi/ha"},
      {"measurement": "I50", "setting": "[22]", "value": 250, "unit": "gAi/ha"},
      {"measurement": "I50", "setting": "[23]", "value": 77, "unit": "gAi/ha"},
      {"measurement": "I50", "setting": "[24]", "value": 272, "unit": "gAi/ha"},
      {"measurement": "I50", "setting": "[25]", "value": 456, "unit": "gAi/ha"},
      {"measurement": "I50", "setting": "[26]", "value": 201, "unit": "gAi/ha"},
      {"measurement": "I50", "setting": "[27]", "value": 252, "unit": "gAi/ha"},
      {"measurement": "I50", "setting": "[28]", "value": 75, "unit": "gAi/ha"},
      {"measurement": "I50", "setting": "[29]", "value": 122, "unit": "gAi/ha"},
      {"measurement": "I50", "setting": "[30]", "value": 93, "unit": "gAi/ha"}
    ]}
  ]
}
